Measurements reported in ChEMBL document CHEMBL3745617 (J Med Chem, 2015).
The source made the active and inactive calls. The calls are words filed in the database; no cut-off is given here.

Columns and labels:
[1] = Half life in Sprague-Dawley rat at 1 mg/kg, iv; type: ADME, organism-based; settings: in vivo
[2] = system: Receptor-type tyrosine-protein kinase FLT3 (Homo sapiens), P36888 [UNDEFINED MUTATION]; assay: Inhibition of FLT3 ITD mutant (unknown origin) expressed in BaF3 cells assessed as inhibition of cell proliferation after 72 hrs by CelltiterGlo assay; type: cell-based
[3] = Apparent volume of distribution in Sprague-Dawley rat at 1 mg/kg, iv; type: ADME, organism-based; settings: in vivo, read-out: Vd(app)
[4] = AUC (0 to t) in Sprague-Dawley rat at 1 mg/kg, iv; type: ADME, organism-based; settings: in vivo
MOLM-14 [5] = assay: Induction of apoptosis in human MOLM14 cells assessed as cleaved PARP level at 0.03 to 1 uM after 24 hrs by immunoblot analysis; type: functional, cell-based
[6] = target: Receptor-type tyrosine-protein kinase FLT3 (Homo sapiens) (UniProt P36888); settings: MOLM-14, 0.03 to 3 uM
MV4-11 [7] = assay: Cell cycle arrest in human MV4-11 cells assessed as accumulation at G0/G1 phase at 0.03 to 1 uM after 24 hrs by flow cytometry; type: functional, cell-based
[8] = Cell cycle arrest in human MOLM14 cells assessed as accumulation at G0/G1 phase at 0.03 to 1 uM after 24 hrs by flow cytometry; type: functional, cell-based; settings: MOLM-14
[9] = system: Receptor-type tyrosine-protein kinase FLT3 (Homo sapiens), P36888 [D835V]; settings: BaF3
[10] = Antiproliferative activity against human NB4 cells after 72 hrs by CelltiterGlo assay; type: functional; settings: NB-4, 72 h
[11] = target: Receptor-type tyrosine-protein kinase FLT3 (Homo sapiens) (UniProt P36888); settings: MOLM-13, 0.03 to 3 uM
MV4-11 [12] = assay: Antiproliferative activity against human MV4-11 cells after 72 hrs by CelltiterGlo assay; type: functional; settings: MV4-11, 72 h
[13] = system: Receptor-type tyrosine-protein kinase FLT3 (Homo sapiens), P36888 [UNDEFINED MUTATION]; settings: BaF3
MOLM-13 [14] = assay: Induction of apoptosis in human MOLM13 cells assessed as cleaved PARP level at 0.03 to 1 uM after 12 hrs by immunoblot analysis; type: functional, cell-based
[15] = target: Proto-oncogene tyrosine-protein kinase receptor Ret (Homo sapiens) (UniProt P07949); assay: Inhibition of RET (unknown origin) assessed as remaining activity at 1 uM relative to control
Chain of Proto-oncogene tyrosine-protein kinase receptor Ret (Homo sapiens) (P07949 whole entry): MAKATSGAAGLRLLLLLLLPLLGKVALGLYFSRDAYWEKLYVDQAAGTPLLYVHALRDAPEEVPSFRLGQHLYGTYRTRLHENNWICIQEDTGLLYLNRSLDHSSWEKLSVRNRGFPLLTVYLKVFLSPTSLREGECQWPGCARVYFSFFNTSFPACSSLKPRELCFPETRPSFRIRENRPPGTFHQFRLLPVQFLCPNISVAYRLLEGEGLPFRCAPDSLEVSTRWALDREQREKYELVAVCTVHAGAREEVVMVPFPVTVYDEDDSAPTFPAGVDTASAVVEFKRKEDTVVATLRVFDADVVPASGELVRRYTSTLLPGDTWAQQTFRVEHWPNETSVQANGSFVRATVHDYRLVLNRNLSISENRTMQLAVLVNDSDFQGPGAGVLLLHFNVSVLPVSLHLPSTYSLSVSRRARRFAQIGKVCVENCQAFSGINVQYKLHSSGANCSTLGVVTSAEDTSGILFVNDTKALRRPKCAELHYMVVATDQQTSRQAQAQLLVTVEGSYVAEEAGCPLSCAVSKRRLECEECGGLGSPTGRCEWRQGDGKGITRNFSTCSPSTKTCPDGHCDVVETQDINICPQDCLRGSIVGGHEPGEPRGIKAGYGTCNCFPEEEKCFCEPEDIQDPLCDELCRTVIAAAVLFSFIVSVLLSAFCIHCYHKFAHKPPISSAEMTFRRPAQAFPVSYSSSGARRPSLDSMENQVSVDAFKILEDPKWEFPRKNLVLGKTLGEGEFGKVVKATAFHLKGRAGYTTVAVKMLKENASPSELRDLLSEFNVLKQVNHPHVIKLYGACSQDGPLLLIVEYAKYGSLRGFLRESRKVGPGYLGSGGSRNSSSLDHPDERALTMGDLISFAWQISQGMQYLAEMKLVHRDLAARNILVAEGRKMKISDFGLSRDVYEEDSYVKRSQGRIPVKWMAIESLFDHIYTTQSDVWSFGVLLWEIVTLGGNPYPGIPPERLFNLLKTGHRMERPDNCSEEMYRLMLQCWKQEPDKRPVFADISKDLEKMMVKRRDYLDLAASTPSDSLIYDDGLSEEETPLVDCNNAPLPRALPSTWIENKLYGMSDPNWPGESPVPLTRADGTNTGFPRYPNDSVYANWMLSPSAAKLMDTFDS
Method in brief: (§1)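 KinomeScan competition binding panel of 468 kinases, with the compound tested at 1 µM. Each kinase's result is reported as percent activity remaining relative to a DMSO control.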

[16] = target: Tyrosine-protein kinase Lck (Homo sapiens) (UniProt P06239); assay: Inhibition of LCK (unknown origin) assessed as remaining activity at 1 uM relative to control; method in brief: as §1
Chain of Tyrosine-protein kinase Lck (Homo sapiens) (P06239 2-509 limits assumed): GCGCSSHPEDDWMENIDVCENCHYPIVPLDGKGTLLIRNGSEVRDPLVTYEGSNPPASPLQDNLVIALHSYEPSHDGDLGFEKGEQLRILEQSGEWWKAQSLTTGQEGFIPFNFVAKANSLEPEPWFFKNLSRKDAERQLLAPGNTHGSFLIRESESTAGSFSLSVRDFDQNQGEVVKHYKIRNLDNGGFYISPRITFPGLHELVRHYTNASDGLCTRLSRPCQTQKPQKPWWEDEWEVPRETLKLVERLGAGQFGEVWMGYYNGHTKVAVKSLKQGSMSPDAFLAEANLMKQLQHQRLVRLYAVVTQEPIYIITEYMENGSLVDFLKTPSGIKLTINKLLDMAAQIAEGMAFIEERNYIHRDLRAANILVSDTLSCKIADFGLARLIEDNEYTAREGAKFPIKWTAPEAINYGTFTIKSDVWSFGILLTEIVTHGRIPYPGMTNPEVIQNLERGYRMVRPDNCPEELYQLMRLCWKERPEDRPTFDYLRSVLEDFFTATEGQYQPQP

Mus musculus = assay: Toxicity in nu/nu mouse xenografted with human MV4-11 cells assessed as body weight at 12.5 to 50 mg/kg/day administered via oral gavge; type: organism-based; settings: in vivo
Method in brief: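 Female nu/nu mice carried established MV4-11 xenografts. Daily oral gavage of 12.5, 25.0 or 50.0 mg/kg/d, or vehicle, began once tumors reached 200 to 400 mm3. Each group had 5 animals, and body weight was tracked over a 22-day treatment period. Data are given as mean ± SEM.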

[17] = Cmax in Sprague-Dawley rat at 10 mg/kg, po; type: ADME, organism-based; design: dose 10 mg/kg, route oral; settings: in vivo
[18] = target: Receptor tyrosine-protein kinase erbB-3 (Homo sapiens) (UniProt P21860); assay: Inhibition of ERBB3 (unknown origin) assessed as remaining activity at 1 uM relative to control
Chain of Receptor tyrosine-protein kinase erbB-3 (Homo sapiens) (P21860 whole entry): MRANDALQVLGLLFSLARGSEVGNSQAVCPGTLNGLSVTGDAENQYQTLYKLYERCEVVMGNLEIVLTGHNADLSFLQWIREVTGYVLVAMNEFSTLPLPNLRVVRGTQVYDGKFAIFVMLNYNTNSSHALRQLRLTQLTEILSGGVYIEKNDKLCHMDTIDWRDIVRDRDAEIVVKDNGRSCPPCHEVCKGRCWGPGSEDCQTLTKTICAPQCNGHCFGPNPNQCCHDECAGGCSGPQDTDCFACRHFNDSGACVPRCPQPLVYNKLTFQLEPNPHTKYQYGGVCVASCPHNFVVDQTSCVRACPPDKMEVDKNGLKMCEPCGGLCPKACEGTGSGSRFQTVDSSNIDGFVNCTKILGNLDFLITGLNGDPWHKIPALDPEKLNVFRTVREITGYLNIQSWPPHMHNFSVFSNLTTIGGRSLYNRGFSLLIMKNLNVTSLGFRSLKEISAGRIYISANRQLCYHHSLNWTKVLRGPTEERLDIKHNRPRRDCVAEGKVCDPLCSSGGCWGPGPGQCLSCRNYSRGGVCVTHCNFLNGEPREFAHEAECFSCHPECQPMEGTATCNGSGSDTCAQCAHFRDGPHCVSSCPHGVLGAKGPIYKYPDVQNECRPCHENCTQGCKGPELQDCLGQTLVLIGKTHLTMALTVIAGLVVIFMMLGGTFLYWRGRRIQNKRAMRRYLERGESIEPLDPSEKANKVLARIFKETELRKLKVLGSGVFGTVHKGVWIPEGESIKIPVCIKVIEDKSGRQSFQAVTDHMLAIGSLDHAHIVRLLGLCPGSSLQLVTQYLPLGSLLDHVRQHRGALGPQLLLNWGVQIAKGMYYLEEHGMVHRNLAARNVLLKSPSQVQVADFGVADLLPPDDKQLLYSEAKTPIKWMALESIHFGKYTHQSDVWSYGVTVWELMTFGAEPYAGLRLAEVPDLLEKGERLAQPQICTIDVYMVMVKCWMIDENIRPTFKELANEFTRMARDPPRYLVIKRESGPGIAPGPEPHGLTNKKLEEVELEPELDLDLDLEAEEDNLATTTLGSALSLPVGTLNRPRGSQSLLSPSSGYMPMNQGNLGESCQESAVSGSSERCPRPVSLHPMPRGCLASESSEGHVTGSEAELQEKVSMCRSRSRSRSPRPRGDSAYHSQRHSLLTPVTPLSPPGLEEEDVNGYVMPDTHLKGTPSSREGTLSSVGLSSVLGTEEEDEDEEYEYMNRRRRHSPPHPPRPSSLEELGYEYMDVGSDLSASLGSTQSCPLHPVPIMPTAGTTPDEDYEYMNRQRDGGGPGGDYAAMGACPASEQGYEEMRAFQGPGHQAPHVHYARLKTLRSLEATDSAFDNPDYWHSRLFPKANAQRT
Method in brief: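 KinomeScan competitive binding panel of 468 kinases. Compound tested at a single 1 µM concentration. Read-out is percent of kinase activity remaining relative to a DMSO control.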

[19] = target: Receptor-type tyrosine-protein kinase FLT3 (Homo sapiens) (UniProt P36888); settings: MV4-11, 0.03 to 3 uM
[20] = Half life in Sprague-Dawley rat at 10 mg/kg, po; type: ADME, organism-based; settings: in vivo
[21] = target: Mast/stem cell growth factor receptor Kit (Homo sapiens, UniProt P10721); assay: Inhibition of c-KIT (unknown origin) expressed in BaF3 cells assessed as inhibition of cell proliferation after 72 hrs by CelltiterGlo assay; type: cell-based
Chain of Mast/stem cell growth factor receptor Kit (P10721 whole entry): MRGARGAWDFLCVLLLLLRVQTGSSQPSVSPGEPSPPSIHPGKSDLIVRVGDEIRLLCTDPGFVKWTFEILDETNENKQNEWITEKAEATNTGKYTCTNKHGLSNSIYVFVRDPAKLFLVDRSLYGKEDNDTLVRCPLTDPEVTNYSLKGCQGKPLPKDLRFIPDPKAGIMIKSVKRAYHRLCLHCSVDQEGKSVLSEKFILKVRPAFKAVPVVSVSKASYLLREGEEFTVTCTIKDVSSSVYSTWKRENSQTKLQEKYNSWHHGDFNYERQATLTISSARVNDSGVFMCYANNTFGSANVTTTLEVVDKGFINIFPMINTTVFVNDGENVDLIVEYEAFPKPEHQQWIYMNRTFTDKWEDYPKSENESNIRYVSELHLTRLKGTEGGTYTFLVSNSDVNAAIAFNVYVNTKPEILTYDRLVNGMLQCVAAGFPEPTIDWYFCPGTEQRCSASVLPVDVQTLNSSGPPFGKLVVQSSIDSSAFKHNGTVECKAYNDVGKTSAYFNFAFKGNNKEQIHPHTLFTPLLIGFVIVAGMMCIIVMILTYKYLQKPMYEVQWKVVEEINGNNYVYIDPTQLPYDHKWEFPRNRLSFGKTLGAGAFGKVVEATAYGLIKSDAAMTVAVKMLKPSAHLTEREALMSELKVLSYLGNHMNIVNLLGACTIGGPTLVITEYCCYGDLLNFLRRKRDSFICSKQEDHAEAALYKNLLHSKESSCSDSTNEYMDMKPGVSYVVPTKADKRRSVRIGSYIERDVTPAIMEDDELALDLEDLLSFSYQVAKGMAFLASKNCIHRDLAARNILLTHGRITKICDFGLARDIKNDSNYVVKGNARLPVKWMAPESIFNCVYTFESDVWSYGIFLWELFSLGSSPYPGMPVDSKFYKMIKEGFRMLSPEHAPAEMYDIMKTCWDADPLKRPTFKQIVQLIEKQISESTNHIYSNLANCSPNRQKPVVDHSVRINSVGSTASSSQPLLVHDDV

[22] = target: Platelet-derived growth factor receptor beta (Homo sapiens) (UniProt P09619); assay: Inhibition of PDGFRB (unknown origin) assessed as remaining activity at 1 uM relative to control
Chain of Platelet-derived growth factor receptor beta (Homo sapiens) (P09619 whole entry): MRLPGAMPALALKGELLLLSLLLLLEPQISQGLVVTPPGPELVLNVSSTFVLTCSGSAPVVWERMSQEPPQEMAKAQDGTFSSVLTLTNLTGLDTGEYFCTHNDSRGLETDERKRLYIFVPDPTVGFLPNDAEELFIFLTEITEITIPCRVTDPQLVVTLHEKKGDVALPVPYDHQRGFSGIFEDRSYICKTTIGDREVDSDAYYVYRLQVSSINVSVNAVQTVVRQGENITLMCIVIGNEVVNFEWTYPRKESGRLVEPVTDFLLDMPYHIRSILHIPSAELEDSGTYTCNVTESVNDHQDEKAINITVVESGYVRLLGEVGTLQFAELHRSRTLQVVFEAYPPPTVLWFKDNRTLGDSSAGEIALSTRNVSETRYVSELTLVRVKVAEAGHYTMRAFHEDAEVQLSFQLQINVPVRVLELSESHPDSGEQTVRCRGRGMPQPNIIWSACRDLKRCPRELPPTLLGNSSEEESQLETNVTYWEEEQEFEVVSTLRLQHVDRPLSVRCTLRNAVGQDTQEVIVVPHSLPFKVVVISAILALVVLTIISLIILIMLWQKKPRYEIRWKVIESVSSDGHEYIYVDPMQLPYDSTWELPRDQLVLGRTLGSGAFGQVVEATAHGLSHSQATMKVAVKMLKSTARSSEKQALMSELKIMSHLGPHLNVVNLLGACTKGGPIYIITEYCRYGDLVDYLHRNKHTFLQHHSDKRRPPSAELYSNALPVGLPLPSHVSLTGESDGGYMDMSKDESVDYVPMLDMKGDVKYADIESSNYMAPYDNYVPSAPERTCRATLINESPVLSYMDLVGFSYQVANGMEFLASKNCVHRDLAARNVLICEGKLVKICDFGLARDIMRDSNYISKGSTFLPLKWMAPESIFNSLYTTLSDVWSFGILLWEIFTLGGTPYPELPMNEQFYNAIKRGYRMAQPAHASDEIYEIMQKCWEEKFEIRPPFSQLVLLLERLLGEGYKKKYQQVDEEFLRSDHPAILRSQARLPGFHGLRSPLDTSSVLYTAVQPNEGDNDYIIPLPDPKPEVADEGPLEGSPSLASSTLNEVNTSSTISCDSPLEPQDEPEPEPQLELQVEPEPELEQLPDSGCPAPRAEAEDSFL

[23] = target: Receptor-type tyrosine-protein kinase FLT3 (Homo sapiens) (UniProt P36888); settings: MOLM-13, 0.03 to 3 uM; remark: listed apart in the source
[24] = system: Receptor-type tyrosine-protein kinase FLT3 (Homo sapiens), P36888 [UNDEFINED MUTATION]; settings: BaF3; remark: listed apart in the source
MOLM-13 [25] = assay: Induction of apoptosis in human MOLM13 cells assessed as cleaved caspase-3 level at 0.03 to 1 uM after 12 hrs by immunoblot analysis; type: functional, cell-based
MOLM-14 [26] = assay: Induction of apoptosis in human MOLM14 cells assessed as cleaved caspase-3 level at 0.03 to 1 uM after 24 hrs by immunoblot analysis; type: functional, cell-based
[27] = Mean residence time (0 to infinity) in Sprague-Dawley rat at 1 mg/kg, iv; type: ADME, organism-based; settings: in vivo
[28] = Clearance in Sprague-Dawley rat at 1 mg/kg, iv; type: ADME, organism-based; settings: in vivo
[29] = target: Receptor-type tyrosine-protein kinase FLT3 (Homo sapiens) (UniProt P36888); settings: MOLM-14, 0.03 to 3 uM; remark: listed apart in the source
[30] = AUC (0 to infinity) in Sprague-Dawley rat at 1 mg/kg, iv; type: ADME, organism-based; design: dose 1 mg/kg, route intravenous, time infinity; settings: in vivo
[31] = Tmax in Sprague-Dawley rat at 1 mg/kg, iv; type: ADME, organism-based; settings: in vivo
[32] = target: Receptor-type tyrosine-protein kinase FLT3 (Homo sapiens) (UniProt P36888); settings: MOLM-13, 0.03 to 3 uM; remark: listed apart in the source
[33] = AUC(0 to t) in Sprague-Dawley rat at 10 mg/kg, po; type: ADME, organism-based; settings: in vivo
[34] = target: Tyrosine-protein kinase JAK3 (Homo sapiens) (UniProt P52333); assay: Inhibition of JAK3 (unknown origin) expressed in BaF3 cells assessed as inhibition of cell proliferation after 72 hrs by CelltiterGlo assay; type: cell-based
[35] = Oral bioavailability in Sprague-Dawley rat at 10 mg/kg; type: ADME, organism-based; settings: in vivo
[36] = Cmax in Sprague-Dawley rat at 1 mg/kg, iv; type: ADME, organism-based; design: dose 1 mg/kg, route intravenous; settings: in vivo
[37] = Tmax in Sprague-Dawley rat at 10 mg/kg, po; type: ADME, organism-based; settings: in vivo
[38] = Antiproliferative activity against human MOLM13 cells after 72 hrs by CelltiterGlo assay; type: functional; settings: MOLM-13, 72 h
[39] = Antiproliferative activity against human U937 cells after 72 hrs by CelltiterGlo assay; type: functional; settings: U-937, 72 h
[40] = Antiproliferative activity against human JVM2 cells after 72 hrs by CelltiterGlo assay; type: functional; settings: JVM-2, 72 h

Molecule `CN(C)CC(=O)N1CCC[C@@H](n2nc(-c3ccc(Oc4ccccc4)cc3)c3c(N)ncnc32)C1` has a half-life [1] of 1.38 h, a GI50 [2] of 11 nM and a Vd [3] of 3.23 L/kg. The AUC(0-t) [4] was 607 ng·h/mL, the Activity (MOLM-14 [5]) was “Active” and the inhibition [6] was “Active”. For the same molecule, the Activity (MV4-11 [7]) was “Active”, the Activity [8] was “Active” and the GI50 [9] was 3 nM. The GI50 [10] was 3800 nM, the inhibition [11] was “Active” and the GI50 (MV4-11 [12]) was 22 nM. For the same molecule, the GI50 [13] was 170 nM, the Activity (MOLM-13 [14]) was “Active” and the Activity [15] was 0.4%. The Activity [16] was 0%, the Activity (Mus musculus) was “Non-toxic” and the Cmax [17] was 458 ng/mL. For the same molecule, the Activity [18] was 0.05%, the inhibition [19] was “Active” and the half-life [20] was 1.24 h. The GI50 [21] was 1900 nM, the Activity [22] was 0.35% and the inhibition [23] was “Active”. The GI50 [24] was 220 nM, the Activity (MOLM-13 [25]) was “Active” and the Activity (MOLM-14 [26]) was “Active”. The MRT inf [27] was 1.15 h, the clearance [28] was 26.9 mL/min/kg and the inhibition [29] was “Active”. For the same molecule, the AUC(0-inf) [30] was 619 ng·h/mL, the Tmax [31] was 1.2 min and the inhibition [32] was “Active”. It also gave an AUC(0-t) [33] of 1830 ng·h/mL, a GI50 [34] of 2500 nM and a bioavailability [35] of 30.4%. It also gave a Cmax [36] of 1500 ng/mL, a Tmax [37] of 1.67 h and a GI50 [38] of 21 nM. The GI50 [39] was 9700 nM and the GI50 [40] was 2600 nM.
